The text below walks through data of PMC6133075 (European Journal of Drug Metabolism and Pharmacokinetics, 2018).

For series [1] the following is noted: rat plasma; cited from earlier work.
The format of series [2] is in vitro ADME, rat. Particulars: three freeze-thaw cycles, n = 3, range of means over QC levels. The gist of the method:
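Freeze–thaw stability of quality-control samples prepared by spiking drug-free rat plasma and drug-free RBC lysate (from three freeze–thaw cycles) at treosulfan 5.5, 55 and 800 μM and S,S-EBDM 9.4 and 94 μM. Samples were processed like study samples and assayed by HPLC–MS/MS. Stability was taken as the final/initial concentration ratio and reported as the range of means across QC levels.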

For series [3] the following is noted: rat lungs; cited from earlier work.
The conditions of series [4]: treosulfan to S,S-EBDM; S,S-EBDM to (2S,3S)-1,2:3,4-diepoxybutane; cited from earlier work.
Series [5] is classed as in vivo, Wistar rats. Particulars: for mean Ke/p (RBC/plasma partition coefficient): mean (± SD) of all 12 rats, 1 and 4 h after i.p. treosulfan 500 mg/kg; for Cp: plasma; for Ce: red blood cells. The gist of the method: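 Wistar rats, 10 weeks old (6 male, 6 female), received a single i.p. bolus of 500 mg/kg in sterile water (10 mL/kg), with ketamine/xylazine anaesthesia. K2EDTA cardiac blood was taken at 1 or 4 h and spun at 3645×g for 5 min at 20 °C. Plasma and RBC were acidified with citric acid; RBC were lysed by three freeze–thaw cycles. HPLC–MS/MS used codeine as internal standard. Ke/p = Ce/Cp.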

Where [6] appears, read: individual female rats, 1 h after i.p. bolus treosulfan 500 mg/kg.
[7] abbreviates: individual female rats, 4 h after i.p. bolus treosulfan 500 mg/kg.
The mark [8] stands for this setting: individual male rats, 1 h after i.p. bolus treosulfan 500 mg/kg.
Where [9] appears, read: individual male rats, 4 h after i.p. bolus treosulfan 500 mg/kg.

“And” between values parts separate entries of the source, which are not always exact repeats. Identical values can stand only once. Like-named read-outs stand apart in the source and are kept apart here.

For the compound `CS(=O)(=O)OC[C@H](O)[C@@H]1CO1` [S,S-EBDM, (2S,3S)-1,2-epoxy-3,4-butanediol 4-methanesulfonate], in series [1], the unbound fraction is given as no less than 0.94. For the same compound, the results for the “Stability (final/initial concentration)” value in series [2] (rat RBC lysate) and in series [2] (rat plasma) were 86.7–89.8% and 88.3–89.4%, respectively. Besides, in series [3], the tissue-to-plasma concentration ratio is recorded as roughly 0.6. The “t1/2 of nonenzymatic epoxidation” value in series [4] is reported as 3.4 h. For the same compound, the “mean Ke/p (RBC/plasma partition coefficient)” value in series [5] is reported as 0.60 ± 0.09. The Cp in series [5] (setting [6]) was 64 µM and 22 µM; in series [5] (setting [7]) it was 5.6 µM and 6.2 µM; in series [5] (setting [8]) it was 58 µM and 61 µM and 3.6 µM; in series [5] (setting [9]), 8.4 µM and 5.5 µM. In addition, the Ce was 36 µM and 34 µM and 2.1 µM in series [5] (setting [8]); 6.7 µM and 3.5 µM in series [5] (setting [9]).
On to `CS(=O)(=O)OC[C@H](O)[C@@H](O)COS(C)(=O)=O` [Treosulfan], for which, in series [1], the unbound fraction was no less than 0.94. The “Stability (final/initial concentration)” value is reported as 85.8–104.8% in series [2] (rat RBC lysate) and 90.7–108.8% in series [2] (rat plasma). Also, the tissue-to-plasma concentration ratio entry in series [3] was “about 0.8”. Besides, in series [4], the “t1/2 of nonenzymatic epoxidation” value was 1.5 h. The “mean Ke/p (RBC/plasma partition coefficient)” value in series [5] stood at 0.74 ± 0.12. The Cp in series [5] (setting [6]) is 1164 µM and 300 µM and 349 µM; in series [5] (setting [7]) it was 113 µM and 83 µM; in series [5] (setting [8]), 943 µM and 1189 µM and 28.8 µM; in series [5] (setting [9]), 112 µM and 120 µM and 30 µM. In addition, the Ce in series [5] (setting [8]) was 704 µM and 779 µM and 24.2 µM; in series [5] (setting [9]), 94 µM and 87 µM and 26 µM.
